Measurements pooled from the literature.
Compare with care: the assays were run in different laboratories. Values after ≈ are worked out from the molar mass of the structure shown.

CNC(=S)NN=Cc1ccc(F)cc1  IC50 (Leishmania major; parasite growth, MTT; 72 h, promastigote): 346 µM
CN1CCN(c2ncc(-c3ccc4nncc(Nc5ncccn5)c4c3)cn2)CC1  EC50 (Leishmania major; parasite growth; intracellular, amastigote): > 25 µM
CCC(=CCc1c(O)cc2c(c1O)C(=O)C[C@@H](c1ccccc1O)O2)CC  inhibition (HeLa; cell growth or viability, MTT; 3.75 µM, 48 h): -0.655%
CNC(=S)NN=Cc1ccc(O)c(OC)c1  IC50 (Leishmania major; parasite growth, MTT; 72 h, promastigote): 38.3 µM
CC(=O)NC[C@H]1CN(c2ccc(N3CCOCC3)c(F)c2)C(=O)O1  MIC50 (Enterococcus faecalis; microbial growth, broth dilution; clinical isolate): 0.5 µg/mL (≈ 1.48 µM)
CCOc1ccc(C(=O)CC(SCc2ccc(Cl)cc2)C(=O)O)cc1 (stereo not shown)  EC50 (U2OS; cell growth or viability, MTT; 48 h): 130 µM
CN[C@H](CC(C)C)C(=O)N[C@H]1C(=O)N[C@@H](CC(N)=O)C(=O)N[C@H]2C(=O)N[C@H]3C(=O)N[C@H](C(=O)N[C@H](C(=O)O)c4cc(O)cc(O)c4-c4cc3ccc4O)[C@H](O)c3ccc(c(Cl)c3)Oc3cc2cc(c3O[C@@H]2O[C@H](CO)[C@@H](O)[C@H](O)[C@H]2O[C@H]2C[C@](C)(N)[C@H](O)[C@H](C)O2)Oc2ccc(cc2Cl)[C@H]1O  MIC (Enterococcus faecalis; microbial growth, agar dilution; ATCC29212): 2 µg/mL (≈ 1.38 µM)
CCC(=CCc1c(O)cc2c(c1O)C(=O)CC(c1ccc(O)cc1)O2)CC (stereo in doubt)  inhibition (HeLa; cell growth or viability, MTT; 1.563 µM, 48 h): 2.57%
C=C[C@]1(C)C[C@@H](OC(=O)CS[C@@H]2C[C@H]3CC[C@@H](C2)N3C)[C@]2(C)[C@H](C)CC[C@]3(CCC(=O)[C@H]32)[C@@H](C)[C@@H]1O  MIC50 (Enterococcus faecalis; microbial growth; clinical isolate): > 128 µg/mL
COc1ccc(Nc2cnnc3cc(-c4ccc(N5CCN(C)CC5)cc4)ccc23)nc1  EC50 (Leishmania major; parasite growth; intracellular, amastigote): 6 µM
